Experimental data of several laboratories.
Compare with care: the assays were run in different laboratories.
LCK: Tyrosine-protein kinase Lck (LCK, Homo sapiens, UniProt P06239)
LCK phosphorylated: Tyrosine-protein kinase Lck, phosphorylated (LCK, Homo sapiens, UniProt P06239)

| SMILES | target | read-out | mode | technique | tested at | endpoint | result |
| --- | --- | --- | --- | --- | --- | --- | --- |
| CS(=O)(=O)N1CCCC(NC(=O)[C@H](CCC2CCCCC2)NC(=O)c2ccc(CNc3ncnc4c3nnn4-c3ccccc3)cc2)C1 (stereo partly shown) | LCK | cell-free assay |  | competition with immobilised ligand | 0.1 µM | remaining binding | 100% |
| CNC(=O)c1cc2c(Oc3ccc(NC(=O)C4(C(=O)Nc5ccc(F)cc5)CC4)cc3)ccnc2cc1OC | LCK phosphorylated | enzyme activity | inhibitor | radiometric | 1 µM | inhibition | 97% |
| CCCS(=O)(=O)Nc1ccc(F)c(C(=O)c2c[nH]c3ncc(-c4ccc(Cl)cc4)cc23)c1F | LCK | enzyme activity | inhibitor |  | 1 µM | inhibition | < 10% |
| Cc1cc(NC(=O)c2cccc3cc(-c4cccc5[nH]nc(N)c45)ccc23)ccc1F | LCK | enzyme activity | inhibitor |  | 0.1 µM | activity vs control | 90% |
| Cc1cn(-c2cc(NC(=O)c3ccc(C)c(Nc4nccc(-c5cccnc5)n4)c3)cc(C(F)(F)F)c2)cn1 | LCK | enzyme activity | inhibitor |  | 0.5 µM | activity vs control | 22.2% |
| CC/C(=N\NC(=O)NCc1cccc(O)c1)c1ccc(O)c(C)c1O | LCK | enzyme activity | inhibitor |  | 0.1 µM | inhibition | 2% |
| C[C@H](NC(=O)c1cnc2n1[C@](C)(Cc1ccc(C#N)cc1)C(=O)N2c1cc(Cl)c(F)c(Cl)c1)C(=O)NC1(c2ccccn2)CC1 | LCK | cell-free assay |  | competition with immobilised ligand | 1 µM | remaining binding | 100% |
| Cc1ccc(C(=O)NCc2ccsc2)cc1C#Cc1cn(C(C)C)c2ncnc(N)c12 | LCK phosphorylated | enzyme activity | inhibitor |  | 1 µM | activity vs control | 2% |
| FC(F)(F)Oc1cccc(-c2cnc3ccc(-c4ccncc4)nn23)c1 | LCK | enzyme activity | inhibitor | radiometric | 5 µM | activity vs control | 25% |
| CN(C)C1CCN(CC#Cc2nn(C3CCCC3)c3nc(NCc4ccccc4)ncc23)C1 (stereo not shown) | LCK | enzyme activity | inhibitor | FRET | 1 µM | inhibition | 31% |
| CNC(=O)c1ccccc1Nc1cc(Nc2ccc(N3CCOCC3)cc2OC)ncc1C(F)(F)F | LCK | enzyme activity | inhibitor |  | 1 µM | inhibition | > 50% |
| CCS(=O)(=O)c1cc2cc(C[C@@](O)(CC(C)(C)c3ccc(F)cc3C(N)=O)C(F)(F)F)[nH]c2cn1 | LCK | cell-free assay |  | competition with immobilised ligand | 1 µM | remaining binding | 81% |
| Cc1ccc(Nc2nccc(N(C)c3ccc4c(C)n(C)nc4c3)n2)cc1S(N)(=O)=O | LCK | enzyme activity | inhibitor |  | 10 µM | inhibition | 99% |
| CNCc1ccc(-c2cc(-c3nc(-c4ccc(S(=O)(=O)C(C)C)cc4)cnc3N)on2)cc1 | LCK | enzyme activity | inhibitor |  | 0.4 µM | inhibition | 42% |
| CN(c1nccc(-c2cnn3ncccc23)n1)C1CC1 | LCK | cell-free assay |  |  | 1 µM | remaining signal | 98% |
| COc1cc2ncnc(Nc3ccc(Oc4ccccc4)c(C)c3C)c2cc1OC | LCK | enzyme activity | inhibitor |  | 1 µM | inhibition | 83% |
| c1cc(-c2cnn3cc(-c4ccc(OCCN5CCCCC5)cc4)cnc23)ccn1 | LCK | enzyme activity | inhibitor |  | 0.5 µM | activity vs control | 51.8% |
| Cc1cc(-n2nc(Cc3cc(F)cc(C(F)(F)F)c3)nc2C)ccc1C(N)=O | LCK | cell-free assay |  | competition with immobilised ligand | 1 µM | remaining binding | 100% |
| CCOc1cc(-c2nncn2C)ccc1Nc1ncc2cc(C)nc(NCC(C)(C)C)c2n1 | LCK | enzyme activity | inhibitor | FRET | 1 µM | inhibition | < 15% |
| NS(=O)(=O)c1cc(NC(=O)Cc2ccccc2)ccc1Oc1cccc(Cl)c1 | LCK | cell-free assay |  | competition with immobilised ligand | 1 µM | remaining binding | 70% |
| C=CC(=O)Nc1cc(Nc2nccc(Nc3cc(Cl)c(F)cc3C(C)(C)O)n2)c(OC)cc1N1CC[C@@H](N(C)C)C1 | LCK | enzyme activity | inhibitor |  | 1 µM | inhibition | 37% |
| C[C@@H]1CN(c2cc(-c3nn(C)c4ccc(OC5(C)CC5)cc34)ncn2)C[C@H](C)O1 | LCK | cell-free assay |  | competition with immobilised ligand | 1 µM | remaining binding | 94% |
| N[C@H]1CCN(c2nccc(-c3cnn4ncccc34)n2)C1 | LCK | cell-free assay |  |  | 1 µM | remaining signal | 90% |
| CSc1nc(C)c(-c2ccnc(Nc3ccc(N4CCOCC4)cc3)c2)[nH]1 | LCK | enzyme activity | inhibitor |  | 10 µM | inhibition | 15.8% |
| CN(C)CC#Cc1ccc(OCCCc2sc(N3CCc4cccc(C(=O)Nc5nc6ccccc6s5)c4C3)nc2C(=O)O)c(F)c1 | LCK | cell-free assay |  | competition with immobilised ligand | 1 µM | remaining binding | 100% |
